# Measured values pooled from the literature.
# Each line is one published result; the experiments were not run side by side.
Structure (SMILES),target or system,test,system,conditions,endpoint,result
CO[C@H]1/C=C/O[C@@]2(C)Oc3c(C)c(O)c4c(O)c(c(/C=N/N5CCN(C)CC5)c(O)c4c3C2=O)NC(=O)/C(C)=C\C=C\[C@H](C)[C@H](O)[C@@H](C)[C@@H](O)[C@@H](C)[C@H](OC(C)=O)[C@@H]1C,Mycobacteroides abscessus,microbial growth,ATCC19977,,MIC,25 to 100 µg/mL
COC(=O)c1cc(-c2cccc(NC(=O)Nc3ccc(Cl)cc3Cl)c2)on1,Mycobacteroides abscessus,"microbial growth, broth dilution",ATCC19977,48 h,MIC,> 64 µg/mL
N.N.[Cl][Pt][Cl],PLC,cell growth or viability,,24 h,IC50,63.9 µM
O=C(O)c1cn(C2CC2)c2cc(N3CCNCC3)c(F)cc2c1=O,Mycolicibacterium vaccae,microbial growth,IMET10670,5 µg/mL,inhibition zone,41 mm
COCCOCOc1cc(O)c(-c2cc(-c3ccc(C(=O)O)cc3)n(-c3ccccc3)n2)cc1C12CC3CC(CC(C3)C1)C2,Jurkat,"cell growth or viability, ATP luminescence",,24 h,IC50,2.54 µM
CN(C(=O)/C=C/c1ccoc1)[C@@H]1CC[C@@]2(O)[C@H]3Cc4ccc(O)c5c4[C@@]2(CCN3CC2CC2)[C@H]1O5,,thermal pain,mouse,subcutaneous,ED50,0.046 mg/kg
COC(=O)c1cc(-c2cccc(NC(=O)Nc3cccc(Cl)c3)c2)on1,Mycobacteroides abscessus,"microbial growth, broth dilution",ATCC19977,48 h,MIC,> 64 µg/mL
CCC1(c2ccc(N)cc2)CCC(=O)NC1=O (stereo not shown),DU-145,"cell growth or viability, CCK-8",,48 h,IC50,> 50 µM
COC(=O)c1cc(-c2cccc(NC(=S)Nc3ccc(C#N)cc3)c2)on1,Mycobacteroides abscessus,"microbial growth, broth dilution",ATCC19977,48 h,MIC,> 64 µg/mL
COc1c2c(cc3c1OCO3)[C@]13C=C[C@H](OC)C[C@@H]1[N@](C2)C[C@H]3OC(=O)c1ccc2ccccc2c1,MOLT-4,"cell growth or viability, WST-1",,,IC50,> 10 µM
[H]/N=C(/N)N[C@H]1[C@H](O)[C@@H](O)[C@H](O[C@@H]2O[C@@H](C)[C@](O)(C=O)[C@H]2O[C@@H]2O[C@@H](CO)[C@H](O)[C@@H](O)[C@@H]2NC)[C@@H](N/C(N)=N\[H])[C@@H]1O,Mycobacteroides abscessus,microbial growth,ATCC19977,,MIC,50 µg/mL
COCCOCOc1cc(OCc2cc(F)cc(F)c2)c(C(=O)/C=C/c2ccc(C(=O)O)cc2)cc1C12CC3CC(CC(C3)C1)C2,Jurkat,"cell growth or viability, ATP luminescence",,24 h,IC50,0.93 µM
Cn1cnc(Cn2c(=O)[nH]/c(=N\c3cc4cn(C)nc4cc3Cl)n(Cc3cc(F)c(F)cc3F)c2=O)n1,Alphacoronavirus 1,"viral replication, inhibitor, qPCR",CRFK,,EC50,~50 µM
